Measured values taken from PubChem BioAssay.
Inconclusive results are not listed.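 The calls were made as follows, unless noted: active = viability increase at or above a cutoff of the median across tested compounds plus 3 SD (cut at about 8.5% in these data, passing the limit was not always enough); inconclusive = some gains above the cutoff, reason not given; inactive = the rest.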

Columns and labels:
[1] = OD615 S. cerevisiae growth inhibition, permissive medium, pilot counter-assay, permissive growth control for S. cerevisiae lifespan shortening project (AID 705;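 active = growth inhibition above 25% in both replicates, a cutoff set 3 SD above the mean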); settings: OD615, 24 h, at 10 µM, active compounds read high
Summary of the method: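 System: S. cerevisiae with engineered DeaD lifespan system. Medium: SC raffinose/galactose permissive medium. Doses: single compound dose of 10 µM, 0.25% DMSO final. Schedule: 24 h exposure, 30 °C. Measured by: OD615 turbidity read. Read-out: growth inhibition.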

[2] = Restrictive medium S. cerevisiae growth inhibition, OD615, pilot screen of yeast lifespan reduction project, restrictive growth control (AID 706;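 active = growth inhibition above a set limit, 3 SD over mean compound inhibition, in both replicates, cut at about 43% in these data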;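 also: modified DeaD lifespan yeast strain shifted to restrictive glucose medium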); settings: OD615, 48 h, at 10 µM, active compounds read high
Summary of the method: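 Assay system – genetically modified Saccharomyces cerevisiae, DeaD replicative lifespan assay strain · Medium – CSMM-D glucose medium · Doses – 10 µM compound, 0.25% DMSO · Times – 4 h pre-incubation, 48 h exposure at 30 °C · Signal – optical density at 615 nm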

[3] = viability gain of MRP-1-high H69AR cells under doxorubicin, pilot screen, MRP-1 activator project, CellTiter-Glo, duplicate (AID 807); settings: H69AR viability with doxorubicin, CellTiter-Glo luminescence; at 10 µM; active compounds read high;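 also: compound pretreatment 18-22 h then 72 h combined with doxorubicin; 0% = doxorubicin alone and 100% = vehicle without doxorubicin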
[4] = growth suppression of beta-catenin knockout HCT116, pilot screen, human colon tumor cells (AID 823;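 active = cell viability at or below a set limit in both duplicate runs, the limit being the all-compound median minus 4 SD, cut at about 23% in these data, passing the limit was not always enough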;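 also: 0% = wells killed by 20 µM Hyamine and 100% = untreated DMSO cell wells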); settings: CellTiter-Glo, 60 h, at 10 µM, active compounds read low
[5] = growth suppression of PTEN-deleted HCT116, pilot screen, cell-based, HCT116 clonal line, CellTiter-Glo (AID 824;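 active = viability at or below 27.92% in each of two runs, the all-compound median minus 4 SD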;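 also: 0% = 20 µM Hyamine control and 100% = vehicle cell control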); settings: 60 h, at 10 µM, active compounds read low
[6] = inhibitors of the yeast RAM network, pilot screen, dse1pr::URA3 reporter, 5-FOA selection (AID 869;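 active = inhibition over a set limit, the all-compound mean plus 3 SD, in both replicate runs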;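 also: 0% = DMSO wells with no growth and 100% = 10 µM 1-NA-PP1 with full growth; RAM network block rescues cells from 5-FOA so hits raise OD615 growth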); settings: S. cerevisiae dse1pr::URA3 5-FOA growth, OD615, 2 d; at 10 µM; active compounds read high; strain carries analog-sensitive mutant Cbk1 kinase
[7] = RAM signaling pathway blockade in yeast – S. cerevisiae, Pdr1DBD-CYC8 efflux-inhibited sensitized strain, primary screen (AID 1298;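 active = RAM network inhibition above 8.4% in each of two replicates, 3 SD over the compound average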;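 also: 0% = DMSO untreated cells without growth and 100% = 10 µM 1-NA-PP1 full growth; higher means more yeast growth rescued from 5-FOA killing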); settings: S. cerevisiae cbk1-as DSE1-URA3 strain, 5-FOA growth OD615, 2 d; at 50 µM; active compounds read high

Cc1ccc(Cn2c3ccccc3c3cn[nH]c(=O)c32)cc1
inactive: growth inhibition [1] -15.7% | growth inhibition [2] -24.6% | viability increase [3] -3.48% | viability [4] 101% | viability [5] 91.1% | inhibition [6] 2.17% | RAM network inhibition [7] 3.88%

CCOC(=O)C1CCCN(C(=O)c2cn(CC(C)C)c(=O)c3cc(OC)c(OC)cc23)C1 (stereo unspecified)
inactive: growth inhibition [1] -8.41% | growth inhibition [2] -15.7% | viability increase [3] -3.43% | viability [4] 97% | viability [5] 95% | inhibition [6] 0.555% | RAM network inhibition [7] 0.93%

CC(=O)c1coc2ccc(OCCN3CCCCC3)cc12
inactive: growth inhibition [1] -8.68% | growth inhibition [2] -18.4% | viability increase [3] -3.83% | viability [4] 85.2% | viability [5] 85.8% | inhibition [6] 0.64% | RAM network inhibition [7] 2.59%

Cc1ccccc1NC(=O)NCCN1C(=O)C2C3C=CC(C3)C2C1=O (stereo unspecified)
inactive: growth inhibition [1] -7.87% | growth inhibition [2] 1.59% | viability increase [3] -2.01% | viability [4] 103% | viability [5] 102% | inhibition [6] 0.745% | RAM network inhibition [7] 1.46%

CCn1nc(C(=O)OCC(=O)c2ccc3c(c2)OCCO3)c2ccccc2c1=O
inactive: growth inhibition [1] -8.66% | growth inhibition [2] -8.03% | viability increase [3] -3.31% | viability [4] 89.9% | viability [5] 90.3% | inhibition [6] 1.78% | RAM network inhibition [7] 3.16%

CCCCOC(=O)Nc1ccc(S(=O)(=O)Nc2cc(C)nc(C)n2)cc1
inactive: growth inhibition [1] -16.6% | growth inhibition [2] -11.7% | viability increase [3] -1.66% | viability [4] 95.8% | viability [5] 91.6% | inhibition [6] 1% | RAM network inhibition [7] 6.71%

COc1ccc(C2CC(C(F)(F)F)n3ncc(C(=O)O)c3N2)cc1OC (stereo unspecified)
inactive: growth inhibition [1] -0.77% | growth inhibition [2] -3% | viability increase [3] 0.06% | viability [4] 97.2% | viability [5] 97.9% | inhibition [6] 0.23% | RAM network inhibition [7] -0.41%

O=C(O)c1c2c(nc3ccc(S(=O)(=O)N4CCC(C(=O)N5CCCCC5)CC4)cc13)CCCC2
inactive: growth inhibition [1] -3.06% | growth inhibition [2] -3.51% | viability increase [3] 0.51% | viability [4] 97.3% | viability [5] 92.8% | inhibition [6] 0.79% | RAM network inhibition [7] 1.98%

COc1ccc(C2(C(F)(F)F)NC(=O)N(C)C(=O)N2C)cc1 (stereo unspecified)
inactive: growth inhibition [1] -14.7% | growth inhibition [2] -19.5% | viability increase [3] -0.46% | viability [4] 99% | viability [5] 101% | inhibition [6] 1.11% | RAM network inhibition [7] 2.74%

CCOC(=O)N1CCC(Nc2c(N3CCN(c4cc(Cl)ccc4C)CC3)c(=O)c2=O)CC1
inactive: growth inhibition [1] 3.09% | growth inhibition [2] 4.44% | viability increase [3] -2.34% | viability [4] 71.9% | viability [5] 72.3% | inhibition [6] 2.42% | RAM network inhibition [7] 2.95%

Cc1cccc(NC(=O)C2CCCN(S(=O)(=O)c3cccc4cccnc34)C2)c1 (stereo unspecified)
inactive: growth inhibition [1] -13.1% | growth inhibition [2] -9.72% | viability increase [3] -1.92% | viability [4] 87.2% | viability [5] 74.6% | inhibition [6] 2.15% | RAM network inhibition [7] 3.91%

CCN1CCN(S(=O)(=O)c2ccc3[nH]c(=O)oc3c2)CC1
inactive: growth inhibition [1] -9.66% | growth inhibition [2] -6.6% | viability increase [3] -0.48% | viability [4] 104% | viability [5] 107% | inhibition [6] 1.5% | RAM network inhibition [7] 4.74%

O=C(O)c1ccccc1C(=O)c1cccs1
inactive: growth inhibition [1] -14.9% | growth inhibition [2] -17.1% | viability increase [3] -0.3% | viability [4] 101% | viability [5] 92.5% | inhibition [6] 0.54% | RAM network inhibition [7] 1.05%

O=c1nc2scc(-c3ccccc3)n2c2ccccc12
inactive: growth inhibition [1] -14.7% | growth inhibition [2] -0.83% | viability increase [3] -2.24% | viability [4] 94.1% | viability [5] 97.1% | inhibition [6] 4.32% | RAM network inhibition [7] 7.95%

CC(C)Cc1cc(C(=O)Nc2ccc(F)cc2F)no1
inactive: growth inhibition [1] -18.9% | growth inhibition [2] -23.4% | viability increase [3] 1.32% | viability [4] 100% | viability [5] 98.6% | inhibition [6] 0.505% | RAM network inhibition [7] 0.21%

CC1c2[nH]c3ccccc3c2CCN1S(C)(=O)=O (stereo unspecified)
inactive: growth inhibition [1] 2.66% | growth inhibition [2] 14.2% | viability increase [3] -0.49% | viability [4] 98.4% | viability [5] 90.8% | inhibition [6] 0.31% | RAM network inhibition [7] 0.57%

CCN1CCN(c2cc(C)c3cc(NC(=O)c4cnccn4)ccc3n2)CC1
inactive: growth inhibition [1] -11.2% | growth inhibition [2] 1.29% | viability increase [3] -3.82% | viability [4] 84.5% | viability [5] 89.5% | inhibition [6] -0.02% | RAM network inhibition [7] -0.42%

COC(=O)CSc1nc2ccccc2nc1SCC(=O)OC
inactive: growth inhibition [1] -11.7% | growth inhibition [2] -9.89% | viability increase [3] -2% | viability [4] 93.4% | viability [5] 92% | inhibition [6] 2.12% | RAM network inhibition [7] 7.83%

O=C(C1CCCCN1S(=O)(=O)c1ccc(F)cc1)N1CCN(c2ccccc2F)CC1 (stereo unspecified)
inactive: growth inhibition [1] -14.1% | growth inhibition [2] -8.47% | viability increase [3] -1.06% | viability [4] 80.8% | viability [5] 82.9% | inhibition [6] -0.01% | RAM network inhibition [7] 1.9%

CC1CCN(c2ncnc3c2cnn3-c2ccccc2)CC1
inactive: growth inhibition [1] 7.81% | growth inhibition [2] 10.9% | viability increase [3] 4.17% | viability [4] 77.8% | viability [5] 87.3% | inhibition [6] 0.495% | RAM network inhibition [7] -1.46%

COc1cc2[nH]c(=O)n(CCC(=O)NC3CCN(Cc4ccccc4)CC3)c(=O)c2cc1OC
inactive: growth inhibition [1] -0.585% | growth inhibition [2] -8.45% | viability increase [3] -1.84% | viability [4] 101% | viability [5] 94.3% | inhibition [6] 2.09% | RAM network inhibition [7] -0.53%

CN(C)S(=O)(=O)c1ccc(C(=O)Nc2ccc(OCC(=O)N3CCOCC3)cc2)cc1
inactive: growth inhibition [1] 0.98% | growth inhibition [2] -1.1% | viability increase [3] -1.5% | viability [4] 97.7% | viability [5] 97.9% | inhibition [6] 2.33% | RAM network inhibition [7] 0.86%

O=C(CN1C(=O)CSc2ncccc21)N1CCOCC1
inactive: growth inhibition [1] 7% | growth inhibition [2] -0.87% | viability increase [3] -0.22% | viability [4] 97.9% | viability [5] 101% | inhibition [6] -0.115% | RAM network inhibition [7] 7.38%

COC(=O)c1ccc(C2C(C(C)=O)=C(C)Nc3ncnn32)cc1 (stereo unspecified)
inactive: growth inhibition [1] -8.45% | growth inhibition [2] 9.82% | viability increase [3] -1.07% | viability [4] 108% | viability [5] 98.7% | inhibition [6] 1.9% | RAM network inhibition [7] 2.09%

O=C(NCCCc1ccccc1)C1CCN(c2nnc(-n3cccc3)s2)CC1
inactive: growth inhibition [1] -1.03% | growth inhibition [2] 0.98% | viability increase [3] 3.79% | viability [4] 93.3% | viability [5] 97% | inhibition [6] 0.175% | RAM network inhibition [7] 5.38%

COc1ccc(-n2c3c(cc(C(=O)N4CCC(C)CC4)c2=O)C(=O)CC(C)(C)C3)cc1
inactive: growth inhibition [1] -3.21% | growth inhibition [2] 7.18% | viability increase [3] -2.27% | viability [4] 111% | viability [5] 101% | inhibition [6] 1.98% | RAM network inhibition [7] 0.25%

Cn1c(NC(=O)c2cccs2)cc(=O)n(C)c1=O
inactive: growth inhibition [1] 7.14% | growth inhibition [2] 0.885% | viability increase [3] -1.55% | viability [4] 107% | viability [5] 95.5% | inhibition [6] 0.13% | RAM network inhibition [7] -1.35%

Nc1nc(Nc2cccc(F)c2)nc2ccccc12
inactive: growth inhibition [1] -11.6% | growth inhibition [2] -30.8% | viability increase [3] -5.76% | viability [4] 70.3% | viability [5] 67.6% | inhibition [6] 1.88% | RAM network inhibition [7] 4.92%

O=C(CSc1nc2ncccc2[nH]1)NCc1ccccc1
inactive: growth inhibition [1] 0.36% | growth inhibition [2] 13.3% | viability increase [3] -0.06% | viability [4] 101% | viability [5] 86.9% | inhibition [6] 3.13% | RAM network inhibition [7] 3.93%

CCCCN(CC)CCNC(=O)c1cc2c(=O)n(C)c3ccccc3c2n1C
inactive: growth inhibition [1] 2.65% | growth inhibition [2] -6.07% | viability increase [3] -5.86% | viability [4] 49% | viability [5] 48.6% | inhibition [6] 0.8% | RAM network inhibition [7] 0.41%

CCSc1nnc2c(n1)[nH]c1c(C)cccc12
inactive: growth inhibition [1] -6.89% | growth inhibition [2] -1.28% | viability increase [3] -5.1% | viability [4] 47.9% | viability [5] 65.5% | inhibition [6] 4% | RAM network inhibition [7] 4.68%

Cc1cc(C)nc(-n2nc(C)cc2NC(=O)CN2CCC(C)CC2)n1
inactive: growth inhibition [1] -0.83% | growth inhibition [2] 21.6% | viability increase [3] -5.27% | viability [4] 75.3% | viability [5] 85.5% | inhibition [6] 1.01% | RAM network inhibition [7] 2.91%

CCN(C(=O)c1sc(N)c(C#N)c1C)C1CCCCC1
inactive: growth inhibition [1] -1.28% | growth inhibition [2] -0.585% | viability increase [3] 0.43% | viability [4] 92.1% | viability [5] 91.6% | inhibition [6] 1.5% | RAM network inhibition [7] 0.01%
